In ChEMBL document CHEMBL1781906, “New quinolin-4-yl-1,2,3-triazoles carrying amides, sulphonamides and amidopiperazines as potential antitubercular agents” (2011):
Converted amounts (≈) assume the structure as drawn.

What was measured:
Assay type in all cases: functional
[1] = system: Mycolicibacterium smegmatis; assay: Antimycobacterial activity against Mycobacterium smegmatis ATCC 19420 after 7 days by resazurin method; conditions: ATCC 19420, 168 h
Outline: (§1)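 MIC was determined by resazurin microplate assay. Resazurin turns from blue to pink when reduced by viable cells, and wells with no colour change were scored as inhibited. Isoniazid and rifampicin were reference drugs.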

[2] = system: Mycobacterium tuberculosis; assay: Antimycobacterial activity against Mycobacterium tuberculosis H37Rv ATCC 27294 after 7 days by resazurin method; conditions: H37Rv ATCC 27294, 168 h
Outline: (§2)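 H37Rv was grown in Middlebrook 7H9 broth with 10% OADC, diluted to McFarland 2 in the same medium, and added to fresh medium in 96-well plates with compound. Compounds were tested at 1, 10 and 100. The dye turned pink in controls after […] at 37 °C.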

Klebsiella pneumoniae = assay: Antibacterial activity against Klebsiella pneumoniae after 18 to 24 hrs by […]
[3] = system: Mycobacterium tuberculosis; assay: Antimycobacterial activity against Mycobacterium tuberculosis H37Rv ATCC 27294 assessed as inhibition of bacterial growth at 1 to 100 ug/ml after 7 days by resazurin method; outline: as §2
Escherichia coli = assay: Antibacterial activity against Escherichia coli ATCC 25922 after 18 to 24 hrs by […]
[4] = system: Mycolicibacterium fortuitum; assay: Antimycobacterial activity against Mycobacterium fortuitum ATCC 19542 after 7 days by resazurin method; conditions: ATCC 19542, 168 h; outline: as §1
Pseudomonas aeruginosa = assay: Antibacterial activity against Pseudomonas aeruginosa ATCC 27853 after 18 to 24 hrs by […]
Streptococcus pyogenes = assay: Antibacterial activity against Streptococcus pyogenes after 18 to 24 hrs by serial plate dilution method
Staphylococcus aureus = assay: Antibacterial activity against Staphylococcus aureus ATCC 25923 after 18 to 24 hrs by serial plate dilution method

Row | SMILES | MIC [1] [µg/mL] | MIC [2] [µg/mL] | MIC (Klebsiella pneumoniae) [µg/mL] | inhibition (INH) [3] [%] | MIC (Escherichia coli) [µg/mL] | MIC [4] [µg/mL] | MIC (Pseudomonas aeruginosa) [µg/mL] | MIC (Streptococcus pyogenes) [µg/mL] | MIC (Staphylococcus aureus) [µg/mL]
1 | COc1ccc2nc(C)cc(-n3cc(CN4CCN(C(C)=O)CC4)nn3)c2c1 | 10 (≈ 26.3 µM) | 0.625 (≈ 1.64 µM) | 0.1 (≈ 0.263 µM) | 95 | 0.1 (≈ 0.263 µM) | 100 (≈ 263 µM) | 0.2 (≈ 0.526 µM) | 0.2 (≈ 0.526 µM) | 0.4 (≈ 1.05 µM)
2 | COc1ccc2nc(C)cc(-n3cc(CN4CCN(C(=O)c5ccc(Cl)c(Cl)c5)CC4)nn3)c2c1 | 100 (≈ 196 µM) | 5 (≈ 9.78 µM) | 0.8 (≈ 1.56 µM) | 85 | 3.12 (≈ 6.1 µM) | 100 (≈ 196 µM) | 0.8 (≈ 1.56 µM) | 0.8 (≈ 1.56 µM) | 6.25 (≈ 12.2 µM)
3 | COc1ccc2nc(C)cc(-n3cc(CNC(=O)c4ccccc4F)nn3)c2c1 | 100 (≈ 255 µM) | 1 (≈ 2.55 µM) | 0.2 (≈ 0.511 µM) | 90 | 0.4 (≈ 1.02 µM) | 100 (≈ 255 µM) | 0.4 (≈ 1.02 µM) | 0.2 (≈ 0.511 µM) | 0.8 (≈ 2.04 µM)
4 | COc1ccc2nc(C)cc(-n3cc(CNC(C)=O)nn3)c2c1 | 10 (≈ 32.1 µM) | 0.625 (≈ 2.01 µM) | 0.1 (≈ 0.321 µM) | 95 | 0.1 (≈ 0.321 µM) | 10 (≈ 32.1 µM) | 0.2 (≈ 0.642 µM) | 0.2 (≈ 0.642 µM) | 0.4 (≈ 1.28 µM)
5 | COc1ccc2nc(C)cc(-n3cc(CNC(=O)C4CC4)nn3)c2c1 | 100 (≈ 296 µM) | 1 (≈ 2.96 µM) | 0.2 (≈ 0.593 µM) | 90 | 0.4 (≈ 1.19 µM) | 100 (≈ 296 µM) | 1.6 (≈ 4.74 µM) | 0.4 (≈ 1.19 µM) | 0.4 (≈ 1.19 µM)
6 | COc1ccc2nc(C)cc(-n3cc(CNC(=O)C4CCC4)nn3)c2c1 | 100 (≈ 285 µM) | 10 (≈ 28.5 µM) | 1.6 (≈ 4.55 µM) | 85 | 1.6 (≈ 4.55 µM) | 100 (≈ 285 µM) | 0.8 (≈ 2.28 µM) | 0.8 (≈ 2.28 µM) | 1.6 (≈ 4.55 µM)
7 | COc1ccc2nc(C)cc(-n3cc(CNC(=O)c4ccc(F)cc4)nn3)c2c1 | 10 (≈ 25.5 µM) | 0.625 (≈ 1.6 µM) | 0.2 (≈ 0.511 µM) | 90 | 0.2 (≈ 0.511 µM) | 100 (≈ 255 µM) | 0.2 (≈ 0.511 µM) | 0.2 (≈ 0.511 µM) | 0.8 (≈ 2.04 µM)
8 | COc1ccc2nc(C)cc(-n3cc(CNC(=O)c4ccccc4Cl)nn3)c2c1 | 100 (≈ 245 µM) | 10 (≈ 24.5 µM) | 3.12 (≈ 7.65 µM) | 80 | 3.12 (≈ 7.65 µM) | 100 (≈ 245 µM) | 6.25 (≈ 15.3 µM) | 3.12 (≈ 7.65 µM) | 1.6 (≈ 3.92 µM)
9 | CCc1ccc(C(=O)NCc2cn(-c3cc(C)nc4ccc(OC)cc34)nn2)cc1 | 100 (≈ 249 µM) | 100 (≈ 249 µM) | 3.12 (≈ 7.77 µM) | 80 | 3.12 (≈ 7.77 µM) | 100 (≈ 249 µM) | 6.25 (≈ 15.6 µM) | 3.12 (≈ 7.77 µM) | 3.12 (≈ 7.77 µM)
10 | COc1ccc2nc(C)cc(-n3cc(CNC(=O)c4ccc(C)cc4)nn3)c2c1 | 100 (≈ 258 µM) | 100 (≈ 258 µM) | 3.12 (≈ 8.05 µM) | – | 3.12 (≈ 8.05 µM) | 100 (≈ 258 µM) | 6.25 (≈ 16.1 µM) | 0.8 (≈ 2.06 µM) | 1.6 (≈ 4.13 µM)
11 | COc1ccc(C(=O)NCc2cn(-c3cc(C)nc4ccc(OC)cc34)nn2)cc1 | 5 (≈ 12.4 µM) | 0.625 (≈ 1.55 µM) | 0.1 (≈ 0.248 µM) | 95 | 0.1 (≈ 0.248 µM) | 10 (≈ 24.8 µM) | 0.4 (≈ 0.991 µM) | 0.4 (≈ 0.991 µM) | 0.8 (≈ 1.98 µM)
12 | COc1ccc2nc(C)cc(-n3cc(CNC(=O)c4ccc(C(F)(F)F)cc4)nn3)c2c1 | 10 (≈ 22.7 µM) | 0.625 (≈ 1.42 µM) | 0.2 (≈ 0.453 µM) | 95 | 0.4 (≈ 0.906 µM) | 5 (≈ 11.3 µM) | 0.4 (≈ 0.906 µM) | 0.2 (≈ 0.453 µM) | 0.4 (≈ 0.906 µM)
13 | COc1ccc2nc(C)cc(-n3cc(CNS(=O)(=O)c4ccc(F)cc4)nn3)c2c1 | 100 (≈ 234 µM) | 1 (≈ 2.34 µM) | 3.12 (≈ 7.3 µM) | 85 | 3.12 (≈ 7.3 µM) | 100 (≈ 234 µM) | 0.8 (≈ 1.87 µM) | 0.4 (≈ 0.936 µM) | 0.4 (≈ 0.936 µM)
14 | COc1ccc2nc(C)cc(-n3cc(CNS(=O)(=O)c4ccccc4C(F)(F)F)nn3)c2c1 | 100 (≈ 209 µM) | 1 (≈ 2.09 µM) | 0.4 (≈ 0.838 µM) | 90 | 0.2 (≈ 0.419 µM) | 10 (≈ 20.9 µM) | 0.4 (≈ 0.838 µM) | 0.4 (≈ 0.838 µM) | 0.8 (≈ 1.68 µM)
15 | COc1ccc2nc(C)cc(-n3cc(CNS(=O)(=O)c4ccc(Cl)c(Cl)c4)nn3)c2c1 | 100 (≈ 209 µM) | 100 (≈ 209 µM) | 3.12 (≈ 6.52 µM) | – | 12.5 (≈ 26.1 µM) | 100 (≈ 209 µM) | 12.5 (≈ 26.1 µM) | 3.12 (≈ 6.52 µM) | 1.6 (≈ 3.34 µM)
